ChEMBL document CHEMBL1154626, “Novel, potent, and selective quinoxaline-based 5-HT(3) receptor ligands. 1. Further structure-activity relationships and pharmacological characterization” (J Med Chem, 2009)

Legend:
[1] = target: T1, 5-hydroxytryptamine receptor 3A (Rattus norvegicus, UniProt P35563); test: Displacement of [3H]LY278584 from 5HT3 receptor in rat cortical homogenate; conditions: read-out: Ki
T1 sequence (P35563 whole entry): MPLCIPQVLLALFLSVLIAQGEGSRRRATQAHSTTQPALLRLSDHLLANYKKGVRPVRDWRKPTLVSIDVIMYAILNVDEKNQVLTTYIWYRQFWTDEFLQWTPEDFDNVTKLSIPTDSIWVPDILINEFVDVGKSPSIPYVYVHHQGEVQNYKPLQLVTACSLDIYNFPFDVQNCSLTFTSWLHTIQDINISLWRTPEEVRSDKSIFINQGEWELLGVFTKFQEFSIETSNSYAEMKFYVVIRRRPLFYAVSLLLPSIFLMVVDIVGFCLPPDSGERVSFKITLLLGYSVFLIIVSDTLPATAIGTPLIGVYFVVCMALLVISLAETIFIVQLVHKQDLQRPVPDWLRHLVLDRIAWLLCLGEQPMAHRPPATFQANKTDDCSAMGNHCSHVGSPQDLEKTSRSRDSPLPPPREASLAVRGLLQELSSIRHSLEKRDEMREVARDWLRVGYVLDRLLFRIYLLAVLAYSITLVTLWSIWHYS
Outline: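 Rat cortical homogenate, competition against [3H]LY278584 binding. Ki is the concentration giving half-maximal inhibition of binding, as the mean ± S.E.M. of three determinations.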

[2] = target: T2, 5-hydroxytryptamine receptor 3A (Cavia porcellus, UniProt O70212); test: Agonist activity at 5HT3 receptor in voltage-stimulated guinea pig left atrium assessed as positive inotropic potency; assay type: functional, tissue-based, Cardiac atrium
T2 sequence (O70212 whole entry): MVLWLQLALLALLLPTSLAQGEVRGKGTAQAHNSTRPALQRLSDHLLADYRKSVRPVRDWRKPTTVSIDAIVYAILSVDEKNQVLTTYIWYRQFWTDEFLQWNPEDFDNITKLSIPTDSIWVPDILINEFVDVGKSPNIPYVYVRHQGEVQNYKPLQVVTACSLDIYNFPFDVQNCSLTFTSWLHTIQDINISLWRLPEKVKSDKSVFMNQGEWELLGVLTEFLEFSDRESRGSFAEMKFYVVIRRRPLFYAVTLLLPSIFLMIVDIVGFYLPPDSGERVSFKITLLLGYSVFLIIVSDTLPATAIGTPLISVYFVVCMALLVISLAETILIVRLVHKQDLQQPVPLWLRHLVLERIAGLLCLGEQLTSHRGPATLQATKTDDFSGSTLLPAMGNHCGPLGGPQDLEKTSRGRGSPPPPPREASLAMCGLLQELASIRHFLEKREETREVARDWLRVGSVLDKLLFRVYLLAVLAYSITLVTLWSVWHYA

[3] = target: T2, 5-hydroxytryptamine receptor 3A; test: Antagonist activity at 5HT3 receptor in spontaneously beating guinea pig right atrium assessed as inhibition of serotonin-induced maximum response by noncompetitive binding assay; assay type: tissue-based, Cardiac atrium
Outline: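 Spontaneously beating guinea pig right atria, exposed 30 min to test compound at 10 μM, followed by cumulative 5-HT log concentration-response curves versus control. Mean ± SEM of five to seven observations.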

[4] = target: T2, 5-hydroxytryptamine receptor 3A; test: Intrinsic activity at 5HT3 receptor in spontaneously beating guinea pig right atrium assessed as positive chronotropic potency relative to serotonin

Compound | Ki [1] [nM] | EC50 [2] | IC50 [3] | EC50 [4] [nM]
c1ccc(CN2CCN(c3nc4ncccc4n4cccc34)CC2)cc1 | 2.2 | Not Active | Not Active | –
CN1CCN(c2nc3ncccc3n3cccc23)CC1 | 2.4 | – | – | 340
